Test [1] in a line: Inhibitory activity against monkey renin in vitro.
For test [2], the target named is T1, Cathepsin D (Bos taurus, UniProt P80209).
T1 sequence (P80209 whole entry): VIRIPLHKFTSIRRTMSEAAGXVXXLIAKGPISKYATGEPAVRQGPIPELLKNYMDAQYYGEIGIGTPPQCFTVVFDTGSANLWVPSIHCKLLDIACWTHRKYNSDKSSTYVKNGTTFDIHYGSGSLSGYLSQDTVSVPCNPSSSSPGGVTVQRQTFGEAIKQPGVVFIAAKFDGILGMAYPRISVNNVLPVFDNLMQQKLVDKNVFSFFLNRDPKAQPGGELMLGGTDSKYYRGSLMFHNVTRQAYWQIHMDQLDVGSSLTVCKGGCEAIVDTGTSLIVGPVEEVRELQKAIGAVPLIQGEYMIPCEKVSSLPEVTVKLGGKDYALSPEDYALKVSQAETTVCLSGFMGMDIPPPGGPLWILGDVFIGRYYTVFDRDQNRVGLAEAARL
In words: Inhibitory activity against bovine cathepsin D. The method in brief:
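Bovine cathepsin D activity measured in duplicate as hydrolysis of bovine hemoglobin at pH 3.2 and 37 °C, read as net absorbance at 280 nm. Percent inhibition at six inhibitor concentrations; IC50 by nonlinear regression.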

For test [3], the species on record is Bos taurus. In words: Selectivity ratio towards cathepsin D over renin. The procedure, abridged:
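Ratio of cathepsin D IC50 to monkey plasma renin IC50. […] Cathepsin D IC50 from bovine hemoglobin hydrolysis at pH 3.2, 37 °C, A280.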

In test [4] the test system is Monkey. As to the kind of experiment: Effect of compound on blood pressure in conscious, salt-depleted, normotensive, cynomolgus monkeys after oral administration of 30 mg/kg dose at 1 hour. The test is classed as functional, Cercopithecidae.
The subject of test [5] is Monkey. In words: Effect of compound on blood pressure in conscious, salt-depleted, normotensive, cynomolgus monkeys after oral administration of 30 mg/kg dose at 3 hours. The test is classed as functional, Cercopithecidae.
The subject of test [6] is Monkey. In words: Effect of compound on blood pressure in conscious, salt-depleted, normotensive, cynomolgus monkeys after oral administration of 30 mg/kg dose at 2 hours. The test is classed as functional, Cercopithecidae.

Each structure is given as a SMILES string.

Broadly, the IC50 is the midpoint of a concentration-inhibition curve.

Compound `CCOC(NC(=O)C(Cc1cccc2ccccc12)Cc1cccc2ccccc12)C(=O)N[C@@H](CC(C)C)[C@@H](O)CC(=O)NC[C@@H](C)CC` (stereo in doubt; 22) had an IC50 in test [1] of over 1000 nM.
For `CC[C@H](C)CNC(=O)C[C@H](O)[C@H](CC(C)C)NC(=O)C(NC(=O)C(Cc1cccc2ccccc12)Cc1cccc2ccccc12)OC` (stereo partly specified), half-maximal inhibition in test [1] (IC50) was put at 180 nM.
As to `CCOC(NC(=O)[C@H](Cc1ccccc1)NS(=O)(=O)N1CCOCC1)C(=O)N[C@@H](CC1CCCCC1)[C@@H](O)CC(=O)NCCN1CCOCC1` (stereo partly specified), the IC50 in test [2] is over 10000 nM.
`CC[C@H](C)CNC(=O)C[C@H](O)[C@H](CC(C)C)NC(=O)C(NC(=O)C(Cc1cccc2ccccc12)Cc1cccc2ccccc12)NC(C)C` (stereo in doubt; 35) displayed an IC50 in test [1] of over 1000 nM.
For `CC[C@H](C)CNC(=O)C[C@H](O)[C@H](CC(C)C)NC(=O)C(N)NC(=O)C(Cc1cccc2ccccc12)Cc1cccc2ccccc12` (stereo in doubt; 31), in test [1], the IC50 was over 1000 nM.
`CCCOC(NC(=O)[C@H](Cc1ccccc1)NS(=O)(=O)N1CCOCC1)C(=O)N[C@@H](CC1CCCCC1)C(=O)C(F)(F)C(=O)NCCN1CCOCC1` (stereo partly specified): the Selectivity in test [3] amounted to 65.5. Moreover, the “Change in BP” value in test [4] is given as -10 mmHg; in test [5] it was -9 mmHg; in test [6] it was -10 mmHg. The figures for the half-inhibitory concentration (IC50) in test [1] and in test [2] were 2.1 nM and 131 nM, respectively.
`C=CCSC(NC(=O)[C@H](Cc1ccccc1)NS(=O)(=O)N1CCOCC1)C(=O)N[C@@H](CC1CCCCC1)[C@@H](O)CC(=O)NCCN1CCOCC1` (stereo partly specified): the Selectivity in test [3] turned out to be 6.7. In addition, the “Change in BP” value in test [4] is -3 mmHg; in test [5], -6 mmHg; in test [6], -7 mmHg. Moreover, the IC50 worked out at 1.5 nM in test [1] and 10 nM in test [2].
Regarding `CC(C)C[C@H](O)[C@H](O)[C@H](CC1CCCCC1)NC(=O)C(NC(=O)[C@H](Cc1ccccc1)NS(=O)(=O)N1CCOCC1)Sc1cccs1` (stereo partly specified), the Selectivity in test [3] stood at 36.1. The half-maximal inhibitory concentration (IC50) in test [1] turned out to be 13 nM; in test [2] it was 470 nM.
Take `C=CCOC(NC(=O)[C@H](Cc1ccccc1)NS(=O)(=O)N1CCOCC1)C(=O)N[C@@H](CC1CCCCC1)[C@@H](O)[C@@H](O)CC(C)C` (stereo partly specified): the values for the half-inhibitory concentration (IC50) in test [1] and in test [2] were 0.22 nM and 10.5 nM, respectively.
The compound `CCCOC(NC(=O)[C@H](Cc1ccccc1)NS(=O)(=O)N1CCOCC1)C(=O)N[C@@H](CC1CCCCC1)[C@@H](O)[C@@H](O)CC(C)C` (stereo partly specified) displayed a half-maximal inhibitory concentration (IC50) in test [2] of 22 nM.
For the compound `CCSC(NC(=O)[C@H](Cc1ccccc1)NC(=O)OC(C)(C)C)C(=O)N[C@@H](CC1CCCCC1)[C@@H](O)[C@@H](O)CC(C)C` (stereo partly specified), the Selectivity in test [3] turned out to be 20.1. Also, the values for the half-inhibitory concentration (IC50) in test [1] and in test [2] were 1.4 nM and 28.1 nM, respectively.
`CC[C@H](C)CNC(=O)C[C@H](O)[C@H](CC(C)C)NC(=O)C(NC(=O)C(Cc1cccc2ccccc12)Cc1cccc2ccccc12)S(C)(=O)=O` (stereo partly specified) had an IC50 in test [1] of over 1000 nM.
For `CC[C@H](C)CNC(=O)C[C@H](O)[C@H](CC(C)C)NC(=O)C(NC(=O)C(Cc1cccc2ccccc12)Cc1cccc2ccccc12)Oc1ccccc1` (stereo partly specified), the midpoint of inhibition in test [1], the IC50, lay at 633 nM.
With `CC[C@H](C)CNC(=O)C[C@H](O)[C@H](CC(C)C)NC(=O)C(N)NC(=O)C(Cc1cccc2ccccc12)Cc1cccc2ccccc12` (stereo in doubt; 32), the 50% inhibitory concentration (IC50) in test [1] was 1000 nM.
For the compound `CCOC(NC(=O)C(Cc1cccc2ccccc12)Cc1cccc2ccccc12)C(=O)N[C@@H](CC(C)C)[C@@H](O)CC(=O)NC[C@@H](C)CC` (stereo in doubt; 21), the concentration for half-maximal inhibition (IC50) in test [1] was found to be 26 nM.
In test [1], `CC[C@H](C)CNC(=O)C[C@H](O)[C@H](CC(C)C)NC(=O)C(Cc1c[nH]cn1)NC(=O)C(Cc1cccc2ccccc12)Cc1cccc2ccccc12` (stereo partly specified) had an IC50 of 85 nM.
On to `CC(C)C[C@H](O)[C@H](O)[C@H](CC1CCCCC1)NC(=O)C(NC(=O)[C@H](Cc1ccccc1)NS(=O)(=O)N1CCOCC1)OCC(F)(F)F` (stereo partly specified), for which the “Change in BP” value in test [4] was -1 mmHg; in test [5], -2 mmHg; in test [6] it was -1 mmHg. Moreover, the midpoint of inhibition in test [2], the IC50, lay at 21.2 nM.
Turning to `CC[C@H](C)CNC(=O)C[C@H](O)[C@H](CC(C)C)NC(=O)C(NC(=O)C(Cc1cccc2ccccc12)Cc1cccc2ccccc12)Sc1ccccc1` (stereo partly specified), in test [1], the IC50 amounted to 656 nM.
Regarding `C=CCSC(NC(=O)[C@H](Cc1ccccc1)NS(=O)(=O)N1CCOCC1)C(=O)N[C@@H](CC1CCCCC1)[C@@H](O)[C@@H](O)CC(C)C` (stereo partly specified), in test [3], the Selectivity turned out to be 118. Moreover, the results for the IC50 in test [1] and in test [2] were 0.17 nM and 19.4 nM, respectively.
Consider `O=C(C[C@H](O)[C@H](CC1CCCCC1)NC(=O)C(Cc1cnc[nH]1)NC(=O)[C@H](Cc1ccccc1)NS(=O)(=O)N1CCOCC1)NCCN1CCOCC1` (stereo partly specified), for which the 50% inhibitory concentration (IC50) in test [2] was over 10000 nM.
In turn, `CC[C@H](C)CNC(=O)C[C@H](O)[C@H](CC(C)C)NC(=O)C(NC(=O)C(Cc1cccc2ccccc12)Cc1cccc2ccccc12)SC` (stereo partly specified) showed a half-inhibitory concentration (IC50) in test [1] of 95 nM.
As to `CC[C@H](C)CNC(=O)C[C@H](O)[C@H](CC(C)C)NC(=O)C(NC(=O)C(Cc1cccc2ccccc12)Cc1cccc2ccccc12)NC(C)C` (stereo in doubt; 36), the IC50 in test [1] came to 500 nM.
As to `CC[C@H](C)CNC(=O)C[C@H](O)[C@H](CC(C)C)NC(=O)C(NC(C)=O)NC(=O)C(Cc1cccc2ccccc12)Cc1cccc2ccccc12` (stereo partly specified), it took 936 nM to reach half-maximal inhibition in test [1] (IC50).
Regarding `CCCOC(NC(=O)[C@H](Cc1ccccc1)NS(=O)(=O)N1CCOCC1)C(=O)N[C@@H](CC1CCCCC1)[C@@H](O)C(F)(F)C(=O)NCCN1CCOCC1` (stereo partly specified), the “Change in BP” value is given as 3 mmHg in test [4], -3 mmHg in test [5] and -1 mmHg in test [6]. This compound registered an IC50 in test [2] of 699 nM.
For the compound `C#CCOC(NC(=O)[C@H](Cc1ccccc1)NS(=O)(=O)N1CCOCC1)C(=O)N[C@@H](CC1CCCCC1)[C@@H](O)[C@@H](O)CC(C)C` (stereo partly specified), the Selectivity in test [3] stood at 154. In addition, the results for the IC50 in test [1] and in test [2] were 0.52 nM and 80.1 nM, respectively.
In test [2], `CCOC(NC(=O)[C@H](Cc1ccccc1)NS(=O)(=O)N1CCOCC1)C(=O)N[C@@H](CC1CCCCC1)[C@@H](O)[C@@H](O)CC(C)C` (stereo partly specified) yielded an IC50 of 14 nM.
For the compound `CCSC(NC(=O)[C@H](Cc1ccccc1)NS(=O)(=O)N1CCOCC1)C(=O)N[C@@H](CC1CCCCC1)[C@@H](O)[C@@H](O)CC(C)C` (stereo partly specified), the “Change in BP” value in test [4] is -14 mmHg; in test [5] it was -16 mmHg; in test [6] it was -12 mmHg. In test [2], this compound returned a concentration for half-maximal inhibition (IC50) of 10 nM.
In test [2], `CC(C)C[C@H](O)[C@H](O)[C@H](CC1CCCCC1)NC(=O)C(Cc1cnc[nH]1)NC(=O)[C@H](Cc1ccccc1)NS(=O)(=O)N1CCOCC1` (stereo partly specified) came in with an IC50 of over 10000 nM.
Take `CCNC(NC(=O)C(Cc1cccc2ccccc12)Cc1cccc2ccccc12)C(=O)N[C@@H](CC(C)C)[C@@H](O)CC(=O)NC[C@@H](C)CC` (stereo in doubt; 33): the IC50 in test [1] was over 1000 nM.
In test [1], `CC[C@H](C)CNC(=O)C[C@H](O)[C@H](CC(C)C)NC(=O)C(NC(=O)C(Cc1cccc2ccccc12)Cc1cccc2ccccc12)Nc1ccccc1` (stereo partly specified) had a 50% inhibitory concentration (IC50) of 310 nM.
Take `CCNC(NC(=O)C(Cc1cccc2ccccc12)Cc1cccc2ccccc12)C(=O)N[C@@H](CC(C)C)[C@@H](O)CC(=O)NC[C@@H](C)CC` (stereo in doubt; 34): in test [1], it took 210 nM to reach half-maximal inhibition (IC50).
`CC[C@H](C)CNC(=O)C[C@H](O)[C@H](CC(C)C)NC(=O)C(NC(=O)C(Cc1cccc2ccccc12)Cc1cccc2ccccc12)[S+](C)[O-]` (stereo partly specified): in test [1], the midpoint of inhibition, the IC50, lay at 615 nM.
As to `C=CCN(C)C(NC(=O)[C@H](Cc1ccccc1)NC(=O)OC(C)(C)C)C(=O)N[C@@H](CC1CCCCC1)[C@@H](O)[C@@H](O)CC(C)C` (stereo partly specified), in test [2], inhibition was half-maximal at 60.4 nM (IC50).

The record behind these values is ChEMBL document CHEMBL1126322, “Renin inhibitors containing alpha-heteroatom amino acids as P2 residues” (J Med Chem, 1992).
